We go through 17 molecules from ChEMBL document CHEMBL1150584, “Antifungal stilbenoids from Stemona collinsae” (J Nat Prod, 2002).

The subject of assay [1] is Cladosporium herbarum. Description: Growth inhibition of Cladosporium herbarum VIAM MA1511 at 10 ug by bioautography test. The assay is classed as functional, organism-based.
Assay [2] deals with Alternaria citri. Description: Inhibition of germ tube formation in Alternaria citri VIAM MA1627 after 16 hrs by microdilution technique. Format: functional, organism-based. The method, boiled down: (§1)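 Stock (2 mg in 250 µL acetone plus 4.75 mL 4% malt extract, emulsified with 0.2% Tween 80) serially 2-fold microdiluted in 4% malt extract broth. Conidia were added at 10⁴ CFU/mL, then incubated 16 h at room temperature and stopped with lactophenol blue. Mycelial size was taken as pixel counts from images of 10 germinated conidia per well. Probit-log estimates covered 200–0.1 µg/mL. Controls were vehicle stock and benomyl.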
On the technique in general: In broth dilution the organism is exposed to a series of concentrations in liquid medium.

Assay [3] relates to Fusarium avenaceum. Description: Inhibition of germ tube formation in Fusarium avenaceum VIAM MA1512 after 16 hrs by microdilution technique. The assay is classed as functional, organism-based. The gist of the method: as §1
Assay [4] deals with Pyricularia grisea. Description: Inhibition of germ tube formation in Pyricularia grisea VIAM MA1628 after 16 hrs by microdilution technique. Format: functional, organism-based. The gist of the method:
(§2)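 Germ tube inhibition by 2-fold serial microdilution in 4% malt extract broth. Compound stock of 2 mg in 250 µL acetone plus 4.75 mL malt extract with 0.2% Tween 80; negative control was stock without compound. Spores added at 10⁴ CFU/mL, incubated 16 h at room temperature, stopped with lactophenol blue. Mycelial size taken as pixel counts from images of 10 germinated conidia per well. Probit-log estimates over 200–0.1 µg/mL; MIC = lowest concentration with no germination.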

Assay [5] relates to Botrytis cinerea. Description: Inhibition of germ tube formation in Botrytis cinerea VIAM MA2725 after 16 hrs by microdilution technique. The assay is classed as functional, organism-based. The method, boiled down:
as §1

Assay [6] relates to Botrytis cinerea. Description: Inhibition of germ tube formation in Botrytis cinerea VIAM MA2725 at 0.4 to 200 ug/ml after 16 hrs by microdilution technique. The assay is classed as functional. The method, boiled down:
as §2

For assay [7], the system named is Cladosporium herbarum. Description: Inhibition of germ tube formation in Cladosporium herbarum VIAM MA1511 after 16 hrs by microdilution technique. The assay is classed as functional, organism-based. The method, boiled down: as §1
Assay [8] relates to Cladosporium herbarum. Description: Inhibition of germ tube formation in Cladosporium herbarum VIAM MA1511 at 0.4 to 200 ug/ml after 16 hrs by microdilution technique. Format: functional. The gist of the method: as §2
Assay [9] relates to Fusarium avenaceum. Description: Inhibition of germ tube formation in Fusarium avenaceum VIAM MA1512 at 1.6 to 200 ug/ml after 16 hrs by microdilution technique. The assay is classed as functional. The gist of the method:
as §1

Assay [10] concerns Botrytis cinerea. Description: Inhibition of germ tube formation in Botrytis cinerea VIAM MA2725 at 1.6 to 200 ug/ml after 16 hrs by microdilution technique. Format: functional. The method, boiled down:
as §1

Values after ≈ are worked out from the molar mass of the structure shown. Active and inactive are the calls of the source. No cut-off for these calls is given here.

Regarding `COc1cc(O)c(C)c(-c2cc3c(O)cccc3o2)c1`, in [1], the result was Active.
Still for that read-out and setting: the value for `COc1cc(O)c(C)c(CCc2cccc(O)c2OC)c1` was “Active”; that for `COc1cc(O)cc(CCc2cccc(O)c2OC)c1` was “Active”.
For `Cc1c(O)cc(/C=C/c2ccccc2)cc1O`, in assay [1], the result was Active.
Still for that read-out and setting: then `Cc1c(O)cc(CCc2ccccc2O)cc1O`, with “Active”.
Take `Oc1cc(O)cc(-c2cc3ccccc3o2)c1`: in assay [1], the result was Active.
The same measure, in the same setting: then `Oc1cc(O)cc(/C=C/c2ccccc2)c1`, with “Active”.
A word on the EC50: it is the concentration at which the effect is half-maximal. A lower EC50 goes with an effect from little substance. For orientation: EC90 means the concentration needed for an effect of 90%. One may read the MIC as the lowest concentration found to suppress growth. A lower MIC goes with inhibition by little substance. Turning to `CCCCNC(=O)n1c(NC(=O)OC)nc2ccccc21` [BENOMYL], the 50% effective concentration (EC50) in [2] was above 200 µg/mL; in assay [3], 0.02 µg/mL (≈ 0.0689 µM). For the same molecule, the figures for the EC90 in [2], in [3] and in assay [4] were above 200 µg/mL, above 200 µg/mL and 84 µg/mL (≈ 289 µM), respectively. Besides, the MIC is above 200 µg/mL in assay [2]; 100 µg/mL (≈ 344 µM) in assay [3]; 200 µg/mL (≈ 689 µM) in assay [4]; above 200 µg/mL in assay [5]; above 200 µg/mL in assay [7]. The “inhibition (INH)” value in assay [6] and in assay [8] was 85% each time.
Turning to `COc1cc(O)cc(-c2cc3c(O)cccc3o2)c1` [STEMOFURAN B], the outcome in [1] was Active. Also, the EC50 in [2] is 5 µg/mL (≈ 19.5 µM); in [3], 10 µg/mL (≈ 39 µM); in assay [4], 1.4 µg/mL (≈ 5.46 µM); in assay [5], 8 µg/mL (≈ 31.2 µM); in assay [7], 183 µg/mL (≈ 714 µM). Also, the 90% effect concentration (EC90) in [2] was 128 µg/mL (≈ 499 µM); in assay [3], above 200 µg/mL; in assay [4], 52 µg/mL (≈ 203 µM); in assay [5], above 200 µg/mL; in [7], above 200 µg/mL. Moreover, the minimum inhibitory concentration (MIC) was 200 µg/mL (≈ 780 µM) in assay [2]; above 200 µg/mL in [3]; 50 µg/mL (≈ 195 µM) in [4]; above 200 µg/mL in assay [5]; above 200 µg/mL in [7].
On to `Cc1c(O)cc(-c2cc3ccccc3o2)cc1O` [STEMOFURAN C], for which the result in assay [1] was Active. Besides, the EC50 came to 7 µg/mL (≈ 29.1 µM) in [2]; 21 µg/mL (≈ 87.4 µM) in [3]; 3.2 µg/mL (≈ 13.3 µM) in [4]; 29 µg/mL (≈ 121 µM) in [5]; 8 µg/mL (≈ 33.3 µM) in assay [7]. Further, the 90% effect concentration (EC90) in assay [2] was 528 µg/mL (≈ 2200 µM); in assay [3] it was above 200 µg/mL; in assay [4] it was 30 µg/mL (≈ 125 µM); in [5], above 200 µg/mL; in assay [7], above 200 µg/mL. Besides, the minimum inhibitory concentration (MIC) in assay [2] is above 200 µg/mL; in assay [3], above 200 µg/mL; in assay [4] it was 50 µg/mL (≈ 208 µM); in assay [5], above 200 µg/mL; in assay [7], above 200 µg/mL.
Regarding `COc1cc(-c2cc3c(O)cccc3o2)c(C)c(O)c1C` [STEMOFURAN E], the outcome in assay [1] was Active. Moreover, the EC50 was 5 µg/mL (≈ 17.6 µM) in assay [2], 18 µg/mL (≈ 63.3 µM) in assay [3], 26 µg/mL (≈ 91.4 µM) in assay [5] and 0.8 µg/mL (≈ 2.81 µM) in assay [7]. Also, the EC90 in assay [2], in [3], in assay [5] and in assay [7] was above 200 µg/mL each time. In addition, the MIC in assay [2], in [3], in assay [5] and in [7] was above 200 µg/mL each time.
With `COc1c(C)c(O)c(C)c(-c2cc3c(O)cccc3o2)c1C` [STEMOFURAN F], in assay [1], the result was Active. Further, the half-maximal effective concentration (EC50) in assay [2] came out at 10 µg/mL (≈ 33.5 µM); in assay [7], 79 µg/mL (≈ 265 µM). The concentration for an effect of 90% (EC90) in [2] and in [7] was above 200 µg/mL throughout. The MIC in assay [2], in assay [3], in [5] and in [7] was above 200 µg/mL in each case. Moreover, the “inhibition (INH)” value in [9] and in assay [10] was 30% each time.
For `COc1cc(-c2cc3c(O)c(C)ccc3o2)c(C)c(O)c1C` [STEMOFURAN G], the EC50 in assay [2] was 14 µg/mL (≈ 46.9 µM); in [7], above 200 µg/mL. Further, the 90% effect concentration (EC90) in [2] and in assay [7] was above 200 µg/mL in each case. For the same molecule, the MIC in assay [2], in [3], in assay [5] and in [7] was above 200 µg/mL in each case. Also, the “inhibition (INH)” value in assay [9] and in assay [10] was 30% throughout.
Turning to `COc1cc(-c2cc3c(O)cccc3o2)c(C)c(OC)c1C` [STEMOFURAN J], the concentration giving a half-maximal response (EC50) in assay [2] stood at 50 µg/mL (≈ 168 µM); in assay [3], 32 µg/mL (≈ 107 µM); in assay [4] it was 0.9 µg/mL (≈ 3.02 µM); in [5], 50 µg/mL (≈ 168 µM); in assay [7], 34 µg/mL (≈ 114 µM). Further, the EC90 in assay [2] is above 200 µg/mL; in [3] it was above 200 µg/mL; in [4], 8.5 µg/mL (≈ 28.5 µM); in assay [5], above 200 µg/mL; in [7] it was above 200 µg/mL. For the same molecule, the MIC was above 200 µg/mL in assay [2]; above 200 µg/mL in [3]; 25 µg/mL (≈ 83.8 µM) in [4]; above 200 µg/mL in assay [5]; above 200 µg/mL in assay [7].
As to `COc1ccccc1CCc1cc(O)cc(O)c1` [STILBOSTEMIN A], the result in [1] was Active. Besides, the EC50 was 70 µg/mL (≈ 287 µM) in [2], above 200 µg/mL in assay [3], 46 µg/mL (≈ 188 µM) in assay [4] and above 200 µg/mL in assay [7]. The 90% effect concentration (EC90) in [2], in assay [3], in [4] and in assay [7] was above 200 µg/mL throughout. Moreover, the MIC in assay [2], in assay [3], in assay [4], in assay [5] and in [7] was above 200 µg/mL in each case. For the same molecule, in [10], the “inhibition (INH)” value came to 30%.
Regarding `Cc1c(O)cc(CCc2ccccc2)cc1O` [STILBOSTEMIN B], the result in assay [1] was Active. Besides, the 50% effective concentration (EC50) in assay [2] worked out at 5 µg/mL (≈ 21.9 µM); in assay [3] it was 16 µg/mL (≈ 70.1 µM); in assay [4], 3 µg/mL (≈ 13.1 µM); in assay [5] it was 10 µg/mL (≈ 43.8 µM); in assay [7] it was 15 µg/mL (≈ 65.7 µM). Further, the EC90 was above 200 µg/mL in assay [2]; above 200 µg/mL in [3]; 371 µg/mL (≈ 1630 µM) in assay [4]; above 200 µg/mL in [5]; above 200 µg/mL in assay [7]. In addition, the MIC in [2] was 200 µg/mL (≈ 876 µM); in [3], above 200 µg/mL; in assay [4], 100 µg/mL (≈ 438 µM); in assay [5], above 200 µg/mL; in assay [7], above 200 µg/mL.
As to `COc1ccccc1CCc1cc(O)c(C)c(O)c1` [STILBOSTEMIN D], the outcome in assay [1] was Active. The half-maximal effective concentration (EC50) came to 19 µg/mL (≈ 73.6 µM) in assay [2]; 57 µg/mL (≈ 221 µM) in [3]; 3 µg/mL (≈ 11.6 µM) in assay [4]; 11 µg/mL (≈ 42.6 µM) in [5]; 17 µg/mL (≈ 65.8 µM) in assay [7]. In addition, the concentration for an effect of 90% (EC90) in [2] is above 200 µg/mL; in [3], above 200 µg/mL; in [4], 152 µg/mL (≈ 588 µM); in assay [5] it was above 200 µg/mL; in assay [7], above 200 µg/mL. Also, the MIC in assay [2] is above 200 µg/mL; in [3], above 200 µg/mL; in assay [4] it was 100 µg/mL (≈ 387 µM); in [5], above 200 µg/mL; in [7] it was above 200 µg/mL.
